# Assay results as given in ChEMBL document CHEMBL4665625, “New pyrido[3,4-g]quinazoline derivatives as CLK1 and DYRK1A inhibitors: synthesis, biological evaluation and binding mode analysis” (Eur J Med Chem, 2019).
# Legend:
# [1] = molecular target: T1, Cyclin-dependent kinase 5/CDK5 activator 1 (Homo sapiens) (UniProt Q00535+Q15078); experiment: Inhibition of recombinant human CDK5/p25 expressed in bacteria assessed as residual activity at 1 uM using histone H1 as substrate in presence of [gamma-33P]ATP relative to control
# T1 sequence (Q00535 whole entry): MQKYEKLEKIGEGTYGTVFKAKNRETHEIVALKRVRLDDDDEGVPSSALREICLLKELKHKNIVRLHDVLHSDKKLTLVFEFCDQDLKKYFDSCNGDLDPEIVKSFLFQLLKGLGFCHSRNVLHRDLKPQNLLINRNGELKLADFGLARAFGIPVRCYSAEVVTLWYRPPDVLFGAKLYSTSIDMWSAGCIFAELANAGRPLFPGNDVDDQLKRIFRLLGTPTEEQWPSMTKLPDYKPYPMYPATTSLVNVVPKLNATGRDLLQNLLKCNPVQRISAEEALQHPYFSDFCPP
# T1 sequence (Q15078 99-307 partner limits assumed): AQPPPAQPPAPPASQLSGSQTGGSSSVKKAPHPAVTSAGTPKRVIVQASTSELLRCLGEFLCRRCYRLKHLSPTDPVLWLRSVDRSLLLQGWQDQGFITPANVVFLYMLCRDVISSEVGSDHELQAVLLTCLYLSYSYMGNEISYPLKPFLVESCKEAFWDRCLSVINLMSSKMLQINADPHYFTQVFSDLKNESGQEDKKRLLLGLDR
# In short: (§1)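 Human recombinant CDK5/p25 (bacterially expressed) assayed with 0.8 μg/μl histone H1 as substrate and 15 μM [γ-33P]ATP. Residual activity versus DMSO controls, triplicate.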
# [2] = molecular target: T1, Cyclin-dependent kinase 5/CDK5 activator 1 (Homo sapiens); experiment: Inhibition of recombinant human CDK5/p25 expressed in bacteria assessed as residual activity at 10 uM using histone H1 as substrate in presence of [gamma-33P]ATP relative to control; in short: as §1
# [3] = molecular target: T2, Glycogen synthase kinase-3 (Sus scrofa) (UniProt B2LUN4+I6LNT8); experiment: Inhibition of porcine brain GSK-3alpha/beta assessed as residual activity at 1 uM using YRRAAVPPSPSLSRHSSPHQSpEDEEE as substrate in presence of [gamma-33P]ATP relative to control; assay type: tissue-based; settings: Sus scrofa domesticus
# In short: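 Affinity-purified porcine brain GSK-3α/β with 0.01 µg/µl GS-1 peptide (phosphoserine-primed) as substrate and 15 µM [γ-33P]ATP. Buffer was 25 mM Tris-HCl pH 7.5, 10 mM MgCl2, 1 mM EGTA, 1 mM DTT, 50 µg/ml heparin and 0.15 mg/ml BSA. Radioactive incorporation was compared with DMSO-dilution controls, in triplicate.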
# [4] = molecular target: T2, Glycogen synthase kinase-3 (Sus scrofa); experiment: Inhibition of porcine brain GSK-3alpha/beta assessed as residual activity at 10 uM using YRRAAVPPSPSLSRHSSPHQSpEDEEE as substrate in presence of [gamma-33P]ATP relative to control; assay type: tissue-based; settings: Sus scrofa domesticus
# [5] = molecular target: Dual specificity protein kinase CLK1 (Mus musculus) (UniProt P22518); experiment: Inhibition of recombinant mouse CLK1 expressed in bacteria assessed as residual activity at 1 uM using GRSRSRSRSRSR as substrate in presence of [gamma-33P]ATP relative to control
# Sequence of Dual specificity protein kinase CLK1 (Mus musculus) (P22518 whole entry, looked up, the tested form may be a part): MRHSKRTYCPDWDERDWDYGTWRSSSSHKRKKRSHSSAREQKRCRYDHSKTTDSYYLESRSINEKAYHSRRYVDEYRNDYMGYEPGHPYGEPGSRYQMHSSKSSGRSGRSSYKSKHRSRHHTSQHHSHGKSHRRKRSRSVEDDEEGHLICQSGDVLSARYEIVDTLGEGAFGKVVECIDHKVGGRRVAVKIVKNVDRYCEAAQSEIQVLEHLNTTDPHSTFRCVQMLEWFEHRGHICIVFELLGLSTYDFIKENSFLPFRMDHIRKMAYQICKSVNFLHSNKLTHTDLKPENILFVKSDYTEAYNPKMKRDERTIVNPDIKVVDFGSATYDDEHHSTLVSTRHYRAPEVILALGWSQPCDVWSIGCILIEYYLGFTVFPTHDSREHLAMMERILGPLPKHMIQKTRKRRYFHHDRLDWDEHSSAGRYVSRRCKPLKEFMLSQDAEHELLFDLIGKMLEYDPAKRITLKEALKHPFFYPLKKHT
# [6] = molecular target: Dual specificity tyrosine-phosphorylation-regulated kinase 1A (Rattus norvegicus) (UniProt Q63470); experiment: Inhibition of rat DYRK1A kinase domain (1 to 499 residues) expressed in bacteria assessed as residual activity at 1 uM using KKISGRLSPIMTEQ as substrate in presence of [gamma-33P]ATP relative to control
# In short: (§2)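 Buffer: 10 mM MgCl2, 1 mM EGTA, 1 mM DTT, 25 mM Tris-HCl pH 7.5, 50 μg/ml heparin, 0.15 mg/ml BSA.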
# [7] = molecular target: T3, Dual specificity protein kinase CLK1 (Mus musculus, UniProt P22518); experiment: Inhibition of recombinant mouse CLK1 expressed in bacteria using GRSRSRSRSRSR as substrate measured after 30 mins in presence of ATP by ADP-Glo kinase assay
# T3 sequence (P22518 whole entry): as the sequence (P22518 whole entry, looked up, the tested form may be a part) above
# In short: (§3)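 ADP-Glo luminescent kinase assay at 10 μM ATP, 30 min reaction at 30 °C; luminescence read as relative light units to derive IC50.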
# [8] = molecular target: Dual specificity tyrosine-phosphorylation-regulated kinase 1A (Rattus norvegicus) (UniProt Q63470); experiment: Inhibition of rat DYRK1A kinase domain (1 to 499 residues) expressed in bacteria assessed as residual activity at 10 uM using KKISGRLSPIMTEQ as substrate in presence of [gamma-33P]ATP relative to control; in short: as §2
# Sus scrofa domesticus [9] = species on record: Sus scrofa domesticus; experiment: Inhibition of porcine brain CK1delta/epsilon assessed as residual activity at 1 uM using RRKHAAIGSpAYSITA as substrate in presence of [gamma-33P]ATP relative to control; assay type: tissue-based
# Sus scrofa domesticus [10] = species on record: Sus scrofa domesticus; experiment: Inhibition of porcine brain CK1delta/epsilon assessed as residual activity at 10 uM using RRKHAAIGSpAYSITA as substrate in presence of [gamma-33P]ATP relative to control; assay type: tissue-based
# [11] = molecular target: Dual specificity protein kinase CLK1 (Mus musculus) (UniProt P22518); experiment: Inhibition of recombinant mouse CLK1 expressed in bacteria assessed as residual activity at 10 uM using GRSRSRSRSRSR as substrate in presence of [gamma-33P]ATP relative to control
# U2OS = experiment: Antiproliferative activity against human U2OS cells assessed as cell viability at 2 uM after 48 hrs by CellTiter96 AQueous assay relative to control; assay type: functional; settings: read-out: Activity
# In short: (§4)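 Cells grown in McCoy's 5a (HCT116), DMEM (SH-SY5Y, MDA-MB231, U-2 OS) or DMEM:F12 (hTERT-RPE1), each with 10% fetal calf serum, 2 mM L-glutamine, penicillin/streptomycin. Exposed to compound at 2 μM for 48 h; viability read by CellTiter96 AQueous per manufacturer, as % of DMSO-treated cells. Triplicate, mean ± SD; staurosporine as positive control.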
# SH-SY5Y = experiment: Antiproliferative activity against human SH-SY5Y cells assessed as cell viability at 2 uM after 48 hrs by CellTiter96 AQueous assay relative to control; assay type: functional; settings: read-out: Activity; in short: as §4
# MDA-MB-231 = experiment: Antiproliferative activity against human MDA-MB-231 cells assessed as cell viability at 2 uM after 48 hrs by CellTiter96 AQueous assay relative to control; assay type: functional; settings: read-out: Activity; in short: as §4
# [12] = Antiproliferative activity against hTERT-RPE1 cells assessed as cell viability at 2 uM after 48 hrs by CellTiter96 AQueous assay relative to control; assay type: cell-based, TERT-RPE1; settings: human, read-out: Activity; in short: as §4
# HCT-116 = experiment: Antiproliferative activity against human HCT116 cells assessed as cell viability at 2 uM after 48 hrs by CellTiter96 AQueous assay relative to control; assay type: functional; settings: read-out: Activity; in short: as §4
# [13] = molecular target: T4, Dual specificity tyrosine-phosphorylation-regulated kinase 1A (Rattus norvegicus, UniProt Q63470); experiment: Inhibition of rat DYRK1A kinase domain (1 to 499 residues) expressed in bacteria using KKISGRLSPIMTEQ as substrate in presence of [gamma-33P]ATP; in short: as §2
# [14] = Selectivity index, ratio of IC50 for recombinant mouse CLK1 expressed in bacteria to IC50 for rat DYRK1A kinase domain (1 to 499 residues) expressed in bacteria
# [15] = molecular target: T3, Dual specificity protein kinase CLK1; experiment: Inhibition of recombinant mouse CLK1 expressed in bacteria using GRSRSRSRSRSR as substrate in presence of [gamma-33P]ATP
# [16] = molecular target: T4, Dual specificity tyrosine-phosphorylation-regulated kinase 1A; experiment: Inhibition of rat DYRK1A kinase domain (1 to 499 residues) expressed in bacteria using KKISGRLSPIMTEQ as substrate measured after 30 mins in presence of ATP by ADP-Glo kinase assay; in short: as §3
smiles,measurement,setting,value
CNc1ncc2cc3cnccc3c(N)c2n1,Activity,[1],33%
same,Activity,[2],3%
same,Activity,[3],79%
same,Activity,[4],40%
same,Activity,[5],9%
same,Activity,[6],27%
same,IC50,[7],0.274 µM
same,Activity,[8],1%
same,Activity,Sus scrofa domesticus [9],85%
same,Activity,Sus scrofa domesticus [10],60%
same,Activity,[11],1%
Nc1c2ccncc2cc2cnc(NCCCN3CCCC3)nc12,Activity,[1],86%
same,viability at 2 µM,U2OS,33%
same,viability at 2 µM,SH-SY5Y,92.2%
same,Activity,[2],44%
same,Activity,[3],50%
same,Activity,[4],23%
same,Activity,[5],26%
same,viability at 2 µM,MDA-MB-231,22%
same,Activity,[6],25%
same,"viability at 48 h, 2 µM",[12],52%
same,viability at 2 µM,HCT-116,21%
same,IC50,[13],0.09 µM
same,Activity,[8],1%
same,Activity,Sus scrofa domesticus [9],69%
same,Activity,Sus scrofa domesticus [10],23%
same,Activity,[11],4%
Nc1c2ccncc2cc2cnc(NCCCN3CCOCC3)nc12,Activity,[1],67%
same,Ratio IC50,[14],12.6
same,viability at 2 µM,U2OS,6.4%
same,viability at 2 µM,SH-SY5Y,3.6%
same,Activity,[2],23%
same,Activity,[3],41%
same,Activity,[4],6%
same,Activity,[5],20%
same,viability at 2 µM,MDA-MB-231,15%
same,IC50,[15],0.29 µM
same,Activity,[6],5%
same,"viability at 48 h, 2 µM",[12],0%
same,viability at 2 µM,HCT-116,0.8%
same,IC50,[13],0.023 µM
same,Activity,[8],6%
same,Activity,Sus scrofa domesticus [9],53%
same,Activity,Sus scrofa domesticus [10],24%
same,Activity,[11],4%
CN1CCN(CCNc2ncc3cc4cnccc4c(N)c3n2)CC1,Activity,[1],88%
same,viability at 2 µM,U2OS,13%
same,viability at 2 µM,SH-SY5Y,62%
same,Activity,[2],55%
same,Activity,[3],44%
same,Activity,[4],22%
same,Activity,[5],21%
same,viability at 2 µM,MDA-MB-231,21.7%
same,IC50,[15],0.21 µM
same,Activity,[6],19%
same,"viability at 48 h, 2 µM",[12],19.4%
same,viability at 2 µM,HCT-116,6.1%
same,IC50,[13],0.12 µM
same,Activity,[8],2%
same,Activity,Sus scrofa domesticus [9],100%
same,Activity,Sus scrofa domesticus [10],70%
same,Activity,[11],4%
CN1CCN(CCCNc2ncc3cc4cnccc4c(N)c3n2)CC1,Activity,[1],49%
same,Ratio IC50,[14],5.9
same,viability at 2 µM,U2OS,0.1%
same,viability at 2 µM,SH-SY5Y,0.1%
same,Activity,[2],15%
same,Activity,[3],35%
same,Activity,[4],4%
same,Activity,[5],8%
same,viability at 2 µM,MDA-MB-231,3.6%
same,IC50,[15],0.117 µM
same,Activity,[6],4%
same,"viability at 48 h, 2 µM",[12],0%
same,viability at 2 µM,HCT-116,0%
same,IC50,[13],0.02 µM
same,Activity,[8],1%
same,Activity,Sus scrofa domesticus [9],61%
same,Activity,Sus scrofa domesticus [10],30%
same,Activity,[11],6%
CCN(CC)CCCNc1ncc2cc3cnccc3c(N)c2n1,Activity,[1],68%
same,Activity,[2],20%
same,Activity,[3],61%
same,Activity,[4],22%
same,Activity,[5],21%
same,IC50,[15],0.16 µM
same,Activity,[6],24%
same,IC50,[13],0.08 µM
same,Activity,[8],2%
same,Activity,Sus scrofa domesticus [9],68%
same,Activity,Sus scrofa domesticus [10],45%
same,Activity,[11],2%
CN(C)CCCNc1ncc2cc3cnccc3c(N)c2n1,Activity,[1],77%
same,viability at 2 µM,U2OS,0%
same,viability at 2 µM,SH-SY5Y,0%
same,Activity,[2],34%
same,Activity,[3],36%
same,Activity,[4],10%
same,Activity,[5],14%
same,viability at 2 µM,MDA-MB-231,0.4%
same,IC50,[15],0.12 µM
same,Activity,[6],17%
same,"viability at 48 h, 2 µM",[12],0%
same,viability at 2 µM,HCT-116,0%
same,IC50,[13],0.12 µM
same,Activity,[8],1%
same,Activity,Sus scrofa domesticus [9],96%
same,Activity,Sus scrofa domesticus [10],61%
same,Activity,[11],1%
CN(C)CCNc1ncc2cc3cnccc3c([N+](=O)[O-])c2n1,Activity,[1],100%
same,viability at 2 µM,U2OS,3.3%
same,viability at 2 µM,SH-SY5Y,42.7%
same,Activity,[2],52%
same,Activity,[3],70%
same,Activity,[4],21%
same,Activity,[5],22%
same,viability at 2 µM,MDA-MB-231,9.4%
same,IC50,[15],0.062 µM
same,Activity,[6],89%
same,"viability at 48 h, 2 µM",[12],29.2%
same,viability at 2 µM,HCT-116,13.3%
same,Activity,[8],17%
same,Activity,Sus scrofa domesticus [9],100%
same,Activity,Sus scrofa domesticus [10],36%
same,Activity,[11],5%
Nc1c2ccncc2cc2cnc(NCCN3CCOCC3)nc12,Activity,[1],52%
same,Activity,[2],10%
same,Activity,[3],76%
same,Activity,[4],24%
same,Activity,[5],27%
same,IC50,[16],0.197 µM
same,Activity,[6],17%
same,Activity,[8],1%
same,Activity,Sus scrofa domesticus [9],77%
same,Activity,Sus scrofa domesticus [10],34%
same,Activity,[11],4%
